The test system of assay [1] is Pseudomonas aeruginosa. Kind of assay: Antimicrobial activity against SHV-12 ESBL producing Pseudomonas aeruginosa isolate 2204 isolated from burn patient by broth microdilution method. The class given is functional. The essentials: (§1)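 MICs were determined by broth microdilution following the CLSI proposal. For clavulanic acid combinations, clavulanate was held at a fixed concentration. The seven isolates came from a single burn patient over the clinical course. P072204 was taken from sputum; all others were taken from burn sites. Isolates were typed by PCR for blaSHV and IS26.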

Assay [2] relates to Pseudomonas aeruginosa. Kind of assay: Antimicrobial activity against SHV-12 ESBL non-producing Pseudomonas aeruginosa isolate 2202 isolated from burn patient by broth microdilution method in presence of beta-lactamase inhibitor clavulanic acid. On the technique in general: Broth dilution looks for growth in wells or tubes with falling amounts of substance.
Assay [3] has as its system Pseudomonas aeruginosa. Kind of assay: Antimicrobial activity against SHV-12 ESBL producing Pseudomonas aeruginosa isolate 2207 isolated from burn patient by broth microdilution method in presence of beta-lactamase inhibitor clavulanic acid. The class given is functional.
Assay [4] relates to Pseudomonas aeruginosa. Kind of assay: Antimicrobial activity against SHV-12 ESBL producing Pseudomonas aeruginosa isolate 2203 isolated from burn patient by broth microdilution method. The class given is functional. In a few lines: as §1
In assay [5] the test system is Pseudomonas aeruginosa. The assay can be described thus: Antimicrobial activity against SHV-12 ESBL producing Pseudomonas aeruginosa isolate 2205 isolated from burn patient by broth microdilution method in presence of beta-lactamase inhibitor clavulanic acid. The assay is classed as functional.
The test system of assay [6] is Pseudomonas aeruginosa. The assay can be described thus: Antimicrobial activity against SHV-12 ESBL non-producing Pseudomonas aeruginosa isolate 2203 isolated from burn patient by broth microdilution method in presence of beta-lactamase inhibitor clavulanic acid.
For assay [7], the system named is Pseudomonas aeruginosa. The assay can be described thus: Antimicrobial activity against SHV-12 ESBL producing Pseudomonas aeruginosa isolate 2202 isolated from burn patient by broth microdilution method. The class given is functional. In a few lines:
as §1

The test system of assay [8] is Pseudomonas aeruginosa. The assay can be described thus: Antimicrobial activity against SHV-12 ESBL producing Pseudomonas aeruginosa isolate 2207 isolated from burn patient by broth microdilution method. The class given is functional. The essentials:
as §1

Assay [9] concerns Pseudomonas aeruginosa. The assay can be described thus: Antimicrobial activity against SHV-12 ESBL producing Pseudomonas aeruginosa isolate 2206 isolated from burn patient by broth microdilution method. The assay is classed as functional. The essentials: as §1
Assay [10] has as its system Pseudomonas aeruginosa. Kind of assay: Antimicrobial activity against SHV-12 ESBL producing Pseudomonas aeruginosa isolate 2201 isolated from burn patient by broth microdilution method. The class given is functional. In a few lines: as §1
Assay [11] relates to Pseudomonas aeruginosa. The assay can be described thus: Antimicrobial activity against SHV-12 ESBL producing Pseudomonas aeruginosa isolate 2206 isolated from burn patient by broth microdilution method in presence of beta-lactamase inhibitor clavulanic acid. The class given is functional.
The test system of assay [12] is Pseudomonas aeruginosa. The assay can be described thus: Antimicrobial activity against SHV-12 ESBL producing Pseudomonas aeruginosa isolate 2205 isolated from burn patient by broth microdilution method. The class given is functional. In a few lines: as §1
Assay [13] relates to Pseudomonas aeruginosa. The assay can be described thus: Antimicrobial activity against SHV-12 ESBL producing Pseudomonas aeruginosa isolate 2201 isolated from burn patient by broth microdilution method in presence of beta-lactamase inhibitor clavulanic acid. The class given is functional.
In assay [14] the test system is Pseudomonas aeruginosa. Kind of assay: Antimicrobial activity against SHV-12 ESBL non-producing Pseudomonas aeruginosa isolate 2204 isolated from burn patient by broth microdilution method in presence of beta-lactamase inhibitor clavulanic acid.

Experimental findings from ChEMBL document CHEMBL1649317, “Acquisition of a transposon encoding extended-spectrum beta-lactamase SHV-12 by Pseudomonas aeruginosa isolates during the clinical course of a burn patient” (2010) are described below.

Values after ≈ are worked out from the molar mass of the structure shown. Bounds are passed on as bounds.

One may read the MIC as the lowest concentration found to suppress growth.

Regarding `CC(C)(O/N=C(\C(=O)N[C@@H]1C(=O)N2C(C(=O)[O-])=C(C[n+]3ccccc3)CS[C@H]12)c1csc(N)n1)C(=O)O` [CEFTAZIDIME], the MIC was determined as 4 µg/mL (≈ 7.32 µM) against Pseudomonas aeruginosa [1]; 16 µg/mL in the assay with Pseudomonas aeruginosa [2]; 16 µg/mL in the assay with Pseudomonas aeruginosa [3]; 8 µg/mL (≈ 14.6 µM) with Pseudomonas aeruginosa [4]; 16 µg/mL in the assay with Pseudomonas aeruginosa [5]; 8 µg/mL with Pseudomonas aeruginosa [6]. Also, the MIC was 16 µg/mL (≈ 29.3 µM) with Pseudomonas aeruginosa [7]; 512 µg/mL (≈ 937 µM) with Pseudomonas aeruginosa [8]; 512 µg/mL (≈ 937 µM) against Pseudomonas aeruginosa [9]; 2 µg/mL (≈ 3.66 µM) against Pseudomonas aeruginosa [10]; 16 µg/mL in the assay on Pseudomonas aeruginosa [11]; 512 µg/mL (≈ 937 µM) with Pseudomonas aeruginosa [12]. Also, the values for the MIC in the assay on Pseudomonas aeruginosa [13] and in the assay on Pseudomonas aeruginosa [14] were 2 µg/mL and 4 µg/mL, respectively.
`CC1(C)S[C@@H]2[C@H](NC(=O)[C@H](C(=O)O)c3ccsc3)C(=O)N2[C@H]1C(=O)O` [TICARCILLIN]: the MIC in the assay on Pseudomonas aeruginosa [1] was 64 µg/mL (≈ 166 µM); with Pseudomonas aeruginosa [2], 32 µg/mL; with Pseudomonas aeruginosa [3], above 512 µg/mL; against Pseudomonas aeruginosa [4], 32 µg/mL (≈ 83.2 µM); in the assay with Pseudomonas aeruginosa [5], above 512 µg/mL; in the assay with Pseudomonas aeruginosa [6], 32 µg/mL. Also, the minimal inhibitory concentration (MIC) was 32 µg/mL (≈ 83.2 µM) against Pseudomonas aeruginosa [7]; above 512 µg/mL against Pseudomonas aeruginosa [8]; above 512 µg/mL in the assay with Pseudomonas aeruginosa [9]; 16 µg/mL (≈ 41.6 µM) against Pseudomonas aeruginosa [10]; above 512 µg/mL in the assay with Pseudomonas aeruginosa [11]; above 512 µg/mL in the assay with Pseudomonas aeruginosa [12]. The MIC with Pseudomonas aeruginosa [13] is 16 µg/mL; with Pseudomonas aeruginosa [14], 64 µg/mL.
Take `CO/N=C(\C(=O)N[C@@H]1C(=O)N2C(C(=O)O)=C(COC(C)=O)CS[C@H]12)c1csc(N)n1` [CEFOTAXIME]: the minimal inhibitory concentration (MIC) with Pseudomonas aeruginosa [1] came to 64 µg/mL (≈ 141 µM); with Pseudomonas aeruginosa [2], 256 µg/mL; in the assay with Pseudomonas aeruginosa [3] it was 64 µg/mL; against Pseudomonas aeruginosa [4], 128 µg/mL (≈ 281 µM); in the assay on Pseudomonas aeruginosa [5] it was 64 µg/mL; in the assay with Pseudomonas aeruginosa [6], 128 µg/mL. Moreover, the MIC in the assay with Pseudomonas aeruginosa [7] came to 256 µg/mL (≈ 562 µM); with Pseudomonas aeruginosa [8], 512 µg/mL (≈ 1120 µM); with Pseudomonas aeruginosa [9], 512 µg/mL (≈ 1120 µM); against Pseudomonas aeruginosa [10], 16 µg/mL (≈ 35.1 µM); with Pseudomonas aeruginosa [11], 64 µg/mL; in the assay with Pseudomonas aeruginosa [12], 512 µg/mL (≈ 1120 µM). Further, the MIC in the assay with Pseudomonas aeruginosa [13] is 16 µg/mL; in the assay on Pseudomonas aeruginosa [14], 64 µg/mL.
With `NCC[C@H](O)C(=O)N[C@@H]1C[C@H](N)[C@@H](O[C@H]2O[C@H](CN)[C@@H](O)[C@H](O)[C@H]2O)[C@H](O)[C@H]1O[C@H]1O[C@H](CO)[C@@H](O)[C@H](N)[C@H]1O` [AMIKACIN], the MIC in the assay on Pseudomonas aeruginosa [1] stood at 4 µg/mL (≈ 6.83 µM); in the assay on Pseudomonas aeruginosa [4], 4 µg/mL (≈ 6.83 µM); against Pseudomonas aeruginosa [7] it was 4 µg/mL (≈ 6.83 µM); in the assay on Pseudomonas aeruginosa [8] it was 128 µg/mL (≈ 219 µM); with Pseudomonas aeruginosa [9] it was 128 µg/mL (≈ 219 µM); with Pseudomonas aeruginosa [10], 4 µg/mL (≈ 6.83 µM). The same compound registered an MIC against Pseudomonas aeruginosa [12] of 128 µg/mL (≈ 219 µM).
In the case of `CO/N=C(\C(=O)N[C@@H]1C(=O)N2C(C(=O)[O-])=C(C[N+]3(C)CCCC3)CS[C@H]12)c1csc(N)n1`, the MIC against Pseudomonas aeruginosa [8] was 512 µg/mL (≈ 1070 µM); in the assay on Pseudomonas aeruginosa [9], 512 µg/mL (≈ 1070 µM); in the assay with Pseudomonas aeruginosa [12] it was 256 µg/mL (≈ 533 µM).
Consider `CCN1CCN(C(=O)N[C@@H](C(=O)N[C@@H]2C(=O)N3[C@@H]2SC(C)(C)[C@@H]3C(=O)O)c2ccccc2)C(=O)C1=O` [PIPERACILLIN], for which the MIC against Pseudomonas aeruginosa [1] amounted to 16 µg/mL (≈ 30.9 µM); in the assay with Pseudomonas aeruginosa [2] it was 32 µg/mL; with Pseudomonas aeruginosa [3], 256 µg/mL; with Pseudomonas aeruginosa [4], 16 µg/mL (≈ 30.9 µM); in the assay on Pseudomonas aeruginosa [5], 128 µg/mL; in the assay with Pseudomonas aeruginosa [6], 16 µg/mL. The MIC is 32 µg/mL (≈ 61.8 µM) with Pseudomonas aeruginosa [7]; 512 µg/mL (≈ 989 µM) with Pseudomonas aeruginosa [8]; 512 µg/mL (≈ 989 µM) against Pseudomonas aeruginosa [9]; 16 µg/mL (≈ 30.9 µM) in the assay with Pseudomonas aeruginosa [10]; 256 µg/mL in the assay on Pseudomonas aeruginosa [11]; 256 µg/mL (≈ 495 µM) in the assay on Pseudomonas aeruginosa [12]. Also, the MIC with Pseudomonas aeruginosa [13] and with Pseudomonas aeruginosa [14] was 16 µg/mL throughout.
Take `C[C@H]1[C@H](NC(=O)/C(=N\OC(C)(C)C(=O)O)c2csc(N)n2)C(=O)N1S(=O)(=O)O` [AZTREONAM]: the MIC against Pseudomonas aeruginosa [8], against Pseudomonas aeruginosa [9] and against Pseudomonas aeruginosa [12] was 512 µg/mL (≈ 1180 µM) throughout.
